Bioassay records from PubChem BioAssay.
Yeast life ext: extends the lifespan of yeast. AID 775. inhibition of the nicotinamide effect, % at 10 µM. 130,000 compounds, 0.68% hits. S. cerevisiae growth with nicotinamide, OD615; deaD strain in restrictive glucose medium;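 active = inhibition above a set limit, placed 3 SD over the median of all compounds, cut at about 26% in these data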;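 also: 0% = nicotinamide-treated wells and 100% = cells grown without nicotinamide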
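Material: Modified budding yeast, DeaD strain | Medium: Restrictive glucose medium | Probe or stimulus: 1.5 mM nicotinamide | Dosing: Single dose 10 µM compound, 0.25% DMSO | Times: 48 h at 30 °C | Technique: OD615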
DAT uptake mod: changed human dopamine transporter uptake under cocaine IC80. LLC-PK1 hDAT cells, [14C]-dopamine uptake with cocaine IC80; actives deviate in either direction. AID 449768. 110,000 compounds, 1.3% hits. B-score at 10 µM;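 active = Z score or B-score, a plate-position-corrected score, falls beyond the plate's 99.7% confidence bounds, in either direction; inactive = both scores lie inside the 99.7% bounds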;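 also: scored against the spread of the other compound wells on the same plate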
Target sequence (Q01959 whole entry, looked up): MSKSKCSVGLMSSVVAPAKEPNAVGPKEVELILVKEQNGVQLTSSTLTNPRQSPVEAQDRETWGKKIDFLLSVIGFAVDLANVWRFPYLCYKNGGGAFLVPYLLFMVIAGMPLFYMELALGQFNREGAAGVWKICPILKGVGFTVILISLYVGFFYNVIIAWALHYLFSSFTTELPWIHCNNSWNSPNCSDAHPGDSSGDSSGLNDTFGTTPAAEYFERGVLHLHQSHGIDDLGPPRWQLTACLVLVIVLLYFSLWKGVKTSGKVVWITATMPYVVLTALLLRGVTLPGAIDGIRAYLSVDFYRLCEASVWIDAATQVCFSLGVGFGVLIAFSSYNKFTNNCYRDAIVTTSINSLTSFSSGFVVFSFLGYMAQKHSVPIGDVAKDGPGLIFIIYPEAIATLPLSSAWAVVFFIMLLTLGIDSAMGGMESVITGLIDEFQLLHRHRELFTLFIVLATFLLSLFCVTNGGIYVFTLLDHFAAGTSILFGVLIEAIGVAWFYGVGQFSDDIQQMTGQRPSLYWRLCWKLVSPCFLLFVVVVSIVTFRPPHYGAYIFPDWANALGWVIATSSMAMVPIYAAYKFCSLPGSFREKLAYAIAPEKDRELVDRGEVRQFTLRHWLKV
RAM network inh: inhibitors of the yeast RAM network; 190,000 compounds, 1.8% hits; AID 868; inhibition, % at 50 µM; S. cerevisiae dse1pr::URA3 reporter, 5-FOA growth OD615, 2 d; analog-sensitive cbk1-as2 kinase mutant strain;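 active = inhibition above a set limit, 3 SD over mean compound inhibition, cut at about 8.4% in these data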;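 also: 0% = DMSO-only wells with no growth and 100% = 10 µM 1-NA-PP1 full growth; inhibition rescues growth on 5-FOA so higher OD means more RAM inhibition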
Yeast growth inh: reduces growth of yeast BB579 in restrictive medium; S. cerevisiae BB579 growth, OD615, 48 h; inhibition, % at 10 µM; 140,000 compounds, 0.51% hits; AID 804;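 active = inhibition above a set limit, 3 SD over the mean compound inhibition, cut at about 44% in these data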
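Test system: DeaD yeast strain BB579 / Buffer or medium: restrictive glucose-based CSMM-D medium / Doses: single 10 µM dose / Schedule: 4 h cell preincubation, 48 h compound exposure, 30 °C humidified / Technique: culture absorbance at 615 nm / Controls: amphotericin B positive control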
WT yeast gro inh: growth inhibition of WT yeast, mitochondrial fusion screen | 190,000 compounds, 2.1% hits | mitochondrial fusion phenotypic screen, WT strain | AID 1362 | inhibition, % at 10 µM; in the data active = inhibition above about 58%; tested in S. cerevisiae
Measles CPE: protection of cells from measles virus. Measles virus-infected cells, CPE protection, absorbance. 140,000 compounds, 1.5% hits. protection (pct of control), % at 4 µM. AID 841; in the data active = protection mostly above about 24%, no sharp cut-off; inactive = mostly below about 26%
* hit, by the source's call; / = not tested or not shown. A selection: hits, their analogues and other compounds. The true share with any hit is near 6.1%.

SMILES | Yeast life ext | DAT uptake mod | RAM network inh | Yeast growth inh | WT yeast gro inh | Measles CPE
Cc1cccc(N2CCN(C(=O)c3c(C)nn(Cc4ccccc4Cl)c3C)CC2)c1C | 3.6 | -0.225 | 1.8 | -35.5 | 59.7* | 9.4
CCC(c1nnnn1Cc1ccccc1)N(Cc1ccco1)Cc1cc2cc(OC)ccc2[nH]c1=O (stereo not given) | -4.0 | 3.4* | 2.3 | -44.6 | 14.3 | 34.2
Cc1[nH]c2ccccc2c1/C=N/NC(=O)CCC(=O)NCc1ccccc1 | / | / | 0.8 | / | -13.8 | /
O=C(CSc1nc2c(cnn2-c2ccccc2)c(=O)[nH]1)N1CCOCC1 | -19.1 | 0.00582 | 3.8 | -49.4 | -1.1 | 17.8
CCOC(=O)Cc1csc(NC(=O)c2sc3nc4c(C)cc(C)cc4cc3c2N)n1 | -13.6 | -0.188 | 4.3 | -8.8 | -8.9 | 8.8
Cn1c(=O)c(=O)n(C)c2cc(S(=O)(=O)N3CCCCC3)ccc21 | -14.0 | 2.1 | 0.9 | -13.7 | 6.0 | 6.1
CN(C)c1nc(-c2ccccn2)nnc1-c1ccccc1 | 12.2 | 0.837 | 1.6 | 38.8 | 61.1* | 6.6
CCOc1ccc(C2CC(c3cccc(OC)c3OC)n3nnnc3N2)cc1Cl (stereo not given) | 4.7 | -4.25* | 3.6 | -57.6 | 8.2 | 8.0
Cc1ccc2cc(C(c3nnnn3C3CCCC3)N3CCN(c4ccc(F)cc4)CC3)c(=O)[nH]c2c1 (stereo not given) | -3.3 | 3.73* | -0.2 | -16.1 | -13.0 | 7.7
N#Cc1ccccc1NC(=O)CSc1nnc(-c2ccccc2O)n1-c1ccccc1 | -4.9 | 1.34 | 10.2* | -36.0 | -2.9 | 16.8*
CCCSc1cc(NCCOC(=O)CCC)c([N+](=O)[O-])c2nonc12 | 28.3* | / | 5.2 | 2.3 | 45.4 | 10.7
Cc1cc2c(c(=O)o1)C(c1cccs1)C(C#N)=C(N)O2 (stereo not given) | 10.5 | / | 0.3 | -7.4 | -10.2 | 11.0
Cn1c(=O)c(C(=O)COC(=O)c2cc(C(F)(F)F)nc3ccccc23)c(N)n(Cc2ccccc2)c1=O | 0.1 | / | 4.3 | -36.0 | 35.3 | 6.8
O=C(NN=C1CCCCCCC1)c1ccc(F)cc1 | / | / | 2.2 | / | 0.9 | /
CCc1ccc(NC2=NC(C(=O)NC3CCCCC3)CC(=O)N2)cc1 (stereo not given) | -1.4 | 0.00976 | 0.1 | 5.0 | -7.5 | 56.2*
CCCn1c(SCC(=O)N2CCN(c3ccccc3)CC2)nc2ccccc2c1=O | -12.7 | 0.222 | 0.3 | -21.9 | 28.7 | 3.0
O=C(Nc1cccc(Cl)c1)c1ccc(F)c(S(=O)(=O)NCc2ccc3c(c2)OCO3)c1 | 2.6 | / | 5.9 | -25.1 | 45.4 | 20.2
Cc1nc(N(C)Cc2ccccc2)c2nnn(Cc3ccccc3)c2n1 | 6.2 | 1.11 | 6.3 | -80.4 | 79.9* | 19.1
CS(=O)(=O)N1CCC(C(=O)Nc2cc(Cl)cc(Cl)c2)CC1 | / | / | 0.7 | / | -10.2 | /
Cc1cccc(C(=O)N[C@H](C(=O)OCC(=O)NC(=O)c2cccn2C)C(C)C)c1 | 4.8 | / | -0.1 | -30.7 | -4.0 | 27.0
CCN(CC(=O)NCc1cccs1)S(=O)(=O)c1cccc(C(C)=O)c1 | 2.1 | -7.46* | 1.5 | -24.0 | 12.2 | 4.8
O=C1C(Nc2cccc(O)c2)=C(N2CCCCC2)C(=O)c2ccccc21 | -3.9 | -2.74* | -0.9 | -35.6 | 1.1 | 24.4
COC(=O)c1ccc(C)c(-n2c(C)cc(C=O)c2C)c1 | 3.8 | / | 0.5 | -42.2 | 9.6 | 6.4
O=C(CCOc1ccccc1)Nc1cccc([N+](=O)[O-])c1 | / | / | 0.4 | / | 7.8 | /
CCCCCCCCCc1nc2sc3c(c2c(=O)n1NC(=O)c1ccccc1[N+](=O)[O-])CC(C)(C)OC3 | 3.0 | / | 1.7 | -27.4 | 71.0* | 10.6
SMILES | Yeast life ext | DAT uptake mod | RAM network inh | Yeast growth inh | WT yeast gro inh | Measles CPE
C/C(=N/Nc1cc(-c2ccccc2)nc(-c2ccccc2)n1)c1ccc(O)cc1 | -3.9 | / | 0.1 | -10.9 | 97.5* | 1.5
CCCCCCC(=O)NC(Nc1ccc(S(N)(=O)=O)cc1)C(Cl)(Cl)Cl (stereo not given) | -4.2 | 0.0284 | 0.2 | -5.8 | 4.9 | 32.4*
C=CCn1c(C)c(C(C)=O)c(N2CCN(C(c3ccccc3)c3ccccc3)CC2)nc1=S | / | / | 1.9 | / | 71.9* | /
Cc1c(Cl)cccc1NC(=S)NCC1COc2ccccc2O1 (stereo not given) | / | / | 2.4 | / | 59.4* | /
Cc1sc(NC(=O)C2C3C=CC(C3)C2C(=O)O)c(C(N)=O)c1-c1ccc(C(C)C)cc1 (stereo not given) | 3.0 | / | -1.3 | 5.4 | -8.9 | 7.1
Oc1c(Cl)cc(Cl)c2cccnc12 | / | / | -0.7 | / | 54.9 | /
CCOc1ccccc1-c1nc(-c2cccc(Br)c2)no1 | -10.3 | -0.637 | 8.7* | -29.9 | -2.8 | 10.7
